core dimer inh: HCV core protein dimerization inhibition; hit rate 0.33% among 300,000; TR-FRET GST/Flag-core106 dimerization, 1536-well; inhibition, % at 5 µM;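 active = inhibition above the mean of all tested compounds plus 3 SD, set per screening campaign, cut at about 45% in these data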
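System: GST/Flag-tagged HCV core106 proteins. Incubation: compound-protein-antibody incubation 4 h at 22.5 °C. Technique: HTRF with 340 nm excitation, 617/671 nm emission. Medium: KF-containing HEPES buffer, pH 7.45, DTT, CHAPS, BSA. Read-out: inhibition (%) from 671 over 617 nm ratio. Also added: Eu(K)-anti-GST 90 ng/mL plus XL665-anti-Flag 1 µg/mL.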
TAAR1 agonist: human TAAR1 agonism; CHO RD-HGA16 TAAR1, Fluo-8 calcium fluorescence; vehicle wells 0%, saturating PEA agonist 100%; Q96RJ0; hit rate 0.99% among 360,000; activation, % at 3 µM;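 active = activation above the mean activation of all test compounds in the run plus 3 SD, cut at about 38% in these data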
Target sequence (Q96RJ0 whole entry, looked up): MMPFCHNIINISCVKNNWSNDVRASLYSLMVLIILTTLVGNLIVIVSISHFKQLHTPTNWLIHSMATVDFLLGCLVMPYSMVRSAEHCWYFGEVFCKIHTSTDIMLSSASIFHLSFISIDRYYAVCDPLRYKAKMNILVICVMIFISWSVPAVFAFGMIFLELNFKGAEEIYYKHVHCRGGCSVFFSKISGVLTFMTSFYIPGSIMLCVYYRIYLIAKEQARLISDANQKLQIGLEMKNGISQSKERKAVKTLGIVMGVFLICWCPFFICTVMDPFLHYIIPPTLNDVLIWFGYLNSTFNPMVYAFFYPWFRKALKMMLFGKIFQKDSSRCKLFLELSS
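Assay system – CHO-derived RD-HGA16 cells with stable Gα16 and human TAAR1 · Compound dosing – one-point dosing at 3 µM (nominal) · Incubation – 17-24 h seeding, 75 min 37 °C dye, 30 min RT · Measured by – kinetic Fluo-8 calcium fluorescence · Control set – DMSO vehicle as 0%, PEA at EC100 as 100% · Repeats – single well for each compound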
HCV NS3 hel inh: inhibitors of Hepatitis C virus NS3 helicase; AID 1800; hit rate 0.56% among 290,000; NS3 helicase DNA unwinding, Cy5 molecular beacon fluorescence; inhibition, % at 10.9 µM;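 active = inhibition above the mean of all tested compounds plus 3 SD, set per campaign, cut at about 35% in these data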;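 note: 0% = DMSO wells and 100% = thioflavine S control wells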
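Measured by: Cy5 fluorescence, 0 and 60 min reads / Assay system: NS3 helicase fragment of HCV / Control set: low DMSO, high thioflavine S at 110 µM / Times: 1 h reaction at 25 °C, ATP-initiated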
rCAG binder: binds r(CAG) RNA repeats. r(CAG) RNA repeat, TO-PRO-1 dye displacement fluorescence. inhibition, % at 3 µM. hit rate 1.3% among 370,000. AID 651821;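 active = inhibition above the plate cutoff, the mean of all test compounds on that plate plus 3 SD, cut at about 35% in these data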;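 note: 0% = DMSO alone and 100% = 100 µM mitoxantrone as full dye displacement; higher means more dye released from RNA so lower well fluorescence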
TAAR1 antag: antagonists of human TAAR1 | CHO RD-HGA16 TAAR1, Fluo-8 calcium fluorescence, antagonist | inhibition, % at 3 µM | hit rate 1.5% among 360,000;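 active = inhibition above a per-plate cutoff, the mean inhibition of test compounds on that plate plus 3 SD, cut at about 49% in these data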;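 note: 0% = DMSO plus EC80 beta-PEA response and 100% = DMSO alone without agonist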
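Test system: hTAAR1-expressing CHO RD-HGA16 cells, Gα16-coupled; Probe or stimulus: EC80 β-phenethylamine stimulus; Compound dosing: single nominal final test compound concentration of 3 µM; Timing: 140 s kinetic read after compound, 140 s after agonist; Signal: Fluo-8 calcium-sensitive fluorescence; Measure: % inhibition of agonist calcium response; Controls: DMSO and EC80 PEA controls.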
nonsel antag count: nonselective antagonist in TAAR1 antagonist counter-screen | shares compounds with TAAR1 antag | counterscreen cell line, calcium fluorescence, antagonist mode | inhibition, % at 3 µM | hit rate 77% among 2,400; in the data active = inhibition above about 22%;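 note: CHO-Ga16 host cells stimulated with ATP at an EC80 level; 0% = agonist EC80 plus vehicle and 100% = vehicle without agonist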
TAAR1 ant conf: confirmation of human TAAR1 antagonists | shares compounds with TAAR1 antag | TAAR1-expressing cells, fluorescence antagonist read-out | inhibition, % at 3 µM | hit rate 40% among 2,400 | AID 651785; in the data active = inhibition above about 49%;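 note: CHO-Ga16 host cells challenged with agonist PEA near its EC80; 0% = agonist at EC80 plus vehicle and 100% = vehicle with no agonist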
Ga16 ag counter: nonselective Ga16 agonism, counter-screen | AID 651953 | activation, % at 3 µM | Ga16-expressing cells, calcium fluorescence, agonist counterscreen | shares compounds with TAAR1 antag | hit rate 18% among 2,400; in the data active = activation above about 12%;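 note: 0% = vehicle wells and 100% = saturating stimulus response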
TAAR1 ag counter: activates human TAAR1 in antagonist counter-screen; shares compounds with TAAR1 antag; hTAAR1 cell line, fluorescence activation, agonist mode; activation, % at 3 µM; hit rate 2% among 2,400; in the data active = activation above about 37%;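 note: CHO cells stably expressing TAAR1 with calcium dye readout; 0% = DMSO vehicle and 100% = full agonist response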
Starred values were filed as active, the others as inactive; · = no result shown. This is a sample that favours compounds with a hit; in the whole collection about 3.7% have one here.

SMILES	core dimer inh	TAAR1 agonist	HCV NS3 hel inh	rCAG binder	TAAR1 antag	nonsel antag count	TAAR1 ant conf	Ga16 ag counter	TAAR1 ag counter
O=C(Nc1ccccc1)c1cccc(N2C(=O)C3C4CC(C(Br)C4Br)C3C2=O)c1 (configuration not stated)	6	24	-6	5	72*	38*	64*	19*	22
Cc1cc(C(=O)CSc2nnnn2-c2ccc(O)cc2)c(C)n1Cc1ccc2c(c1)OCO2	19	2	3	11	-9	·	·	·	·
Cc1cc(N2CCN(C)CC2)nc2ccc(NC(=S)N3CCN(c4cccc(Cl)c4)CC3)cc12	3	7	-38	1	4	·	·	·	·
CC1=NN2C(=N)/C(=C\c3cc(C)n(-c4ccc(C)cc4)c3C)C(=O)N=C2S1	9	2	9	0	-26	·	·	·	·
COc1ccccc1NC(=O)Cc1csc(NC(=S)Nc2ccc(C)cc2)n1	3	11	2	29	27	·	·	·	·
O=C(OC12CCCN(C1)/C(=C/c1cccnc1)C2)c1ccco1 (configuration not stated)	·	·	·	0	·	·	·	·	·
CC(=O)N(C)c1ccc(N=Cc2cc3c(cc2[N+](=O)[O-])OCO3)cc1	-1	0	·	7	-14	·	·	·	·
O=C(Nc1ccccc1)OC1CC2CC1[C@H]1CCCCN1[C@H]2Cc1ccccc1 (some centres not stated)	·	·	·	4	·	·	·	·	·
Cc1ccc(C)c(S(=O)(=O)N2CCN(c3nc(-c4cccnc4)nc4ccccc34)CC2)c1	·	5	·	7	61*	13	38	6	8
CC(C)COc1cccc(C(=O)N(CC(=O)Nc2ccccc2C(F)(F)F)Cc2ccco2)c1	·	9	·	0	61*	18	41	6	9
O=C(c1cc(-c2ccccc2Cl)nc2ccccc12)N1CCN(c2ccccc2O)CC1	7	14	·	4	59*	22*	36	7	6
C[C@@H]1ON(C)[C@H]2C[C@H]3c4[nH]c5c(-c6ccc7c(c6)OCO7)cccc5c4CCN3C(=O)[C@@H]12	·	9	·	6	62*	27*	45	7	5
CC(C)(C)OC(=O)NCCCCCNC(=O)c1nc[nH]c1C(=O)NCC(=O)OCc1ccccc1	·	20	·	0	78*	38*	62*	13*	13
O=C(N[C@@H](Cc1c[nH]c2ccccc12)C(=O)O)C1CCN(S(=O)(=O)c2cccs2)CC1	-4	0	2	12	0	·	·	·	·
CN(Cc1ccccc1)C(=O)c1cccc(NC(=O)Cc2cccc([N+](=O)[O-])c2)c1	·	16	·	-2	65*	26*	42	10	6
CC(C)(C)NC(=O)COC(=O)c1ccccc1OCC(=O)Nc1ccc(Br)cc1	-1	10	3	1	51*	24*	43	9	8
CCC(=O)Nc1nc(CC(=O)Nc2ccccc2OC)cs1	2	11	0	-2	-12	·	·	·	·
CCN=C(NCC)SC1CC(=O)N(c2ccc(OCC)cc2)C1=O (configuration not stated)	-1	16	-3	-3	86*	28*	51*	11	11
CCCCCCCCN1C(=O)[C@@H](CC(=O)N2CCN(C(=O)C3CC3)CC2)C[C@@]2(C(=O)OC)C1=C[C@H](C(C)C)O[C@@H]2C1CC1	·	·	·	7	·	·	·	·	·
COc1ccc(N2CCN(C(=O)c3cc4c(C)nc5ccccc5c4o3)CC2)cc1	-10	4	-13	-5	62*	37*	51*	12*	10
Cc1ccc(S(=O)(=O)NNc2ccccc2)cc1	-1	·	-3	·	·	·	·	·	·
COc1cc(/C=C/C(=O)c2ccc([N+](=O)[O-])o2)ccc1O	0	18	·	2	23	·	·	·	·
CN1C(=O)C[C@@](C#N)(C(=O)N2CCOCC2)[C@H]1c1ccccc1	·	·	·	1	·	·	·	·	·
CN(C)c1ccc(Cn2c(=O)n(Cc3ccc(C(=O)NCC4COC4)cc3)c(=O)c3ccccc32)cc1	·	·	·	11	·	·	·	·	·
CC(O)CNc1nc2sc3c(c2c(=O)n1CCc1ccccc1)CCCCC3 (configuration not stated)	-1	4	1	5	30	·	·	·	·
SMILES	core dimer inh	TAAR1 agonist	HCV NS3 hel inh	rCAG binder	TAAR1 antag	nonsel antag count	TAAR1 ant conf	Ga16 ag counter	TAAR1 ag counter
COC(=O)c1ccccc1NC(=S)N(Cc1ccc2c(c1)OCO2)Cc1cc2cc(OC)ccc2[nH]c1=O	12	3	-2	14	53*	15	27	6	9
O=C(/C=C/c1ccccc1)NC(=S)Nc1ccc(CN2CCOCC2)cc1	-2	17	-16	-3	58*	41*	48	10	9
O=C1CC(c2ccc(OCCCCCOc3ccc(C4CC(=O)NC4=O)cc3)cc2)C(=O)N1 (configuration not stated)	11	20	-5	-4	64*	40*	53*	14*	19
COc1cc(/C=C/c2nc(-c3ccccc3O)n[nH]2)cc(OC)c1OC	-5	3	-6	14	72*	22*	51*	6	4
N#CC(C#N)=C1C=CC=CN1/C(=C\c1ccccc1Cl)C(=O)c1ccccc1	4	8	-1	4	56*	49*	59*	6	2
O=C(CSc1nnc(-c2ccc(Br)cc2)o1)Nc1cccc2ccccc12	1	20	-1	2	59*	30*	19	5	4
CN(CCOc1ccc(Cl)cc1)C(=O)c1cc(S(=O)(=O)N2CCOCC2)ccc1N1CCCC1	·	17	·	1	67*	21	35	7	5
Cc1ccccc1Nc1nnc(SCc2cc([N+](=O)[O-])cc3c2OCOC3)s1	9	·	-5	·	·	·	·	·	·
CCc1nc2c(sc3nc4c(cc32)COC(C)(C)C4)c(=O)n1Cc1ccccc1	3	2	-5	-1	6	·	·	·	·
Cc1ccccc1NS(=O)(=O)c1ccc(C(=O)N2CCN(c3ccccc3O)CC2)cc1	23	19	-1	7	75*	28*	41	12*	7
CCOC(=O)NC(=O)/C(C#N)=N\Nc1ccc(Cl)cc1	-3	4	1	24	9	·	·	·	·
O=c1c2ccc([N+](=O)[O-])cc2ncn1CCOc1cccc(Br)c1	3	13	-4	1	71*	30*	56*	9	6

Screening results: PubChem, The Scripps Research Institute Molecular Screening Center
